Experimental data: ChEMBL document CHEMBL3044956, “Nematicidal and antifungal activities of annonaceous acetogenins from Annona squamosa against various plant pathogens” (J Agric Food Chem, 2011)
Values after ≈ are worked out from the molar mass of the structure shown. Active and inactive are the calls of the source. The rule behind the calls is not given here.

Columns and labels:
[1] = tested on: Botrytis cinerea; assay: In vivo antifungal activity against Botryotinia fuckeliana infected in tomato seedlings assessed as control of tomato gray mold disease development at 500 ug/ml treated 1 day before spore inoculation measured 3-7 days after inoculation; format: functional
How it was run: (§1)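 Potted seedlings sprayed to runoff with material dissolved in MeOH and diluted in 0.025% Tween 20 (5% MeOH); controls got the Tween/MeOH solution alone. Inoculated with spores or mycelial suspension 1 day later. Infected leaf or sheath area rated 3–7 days after inoculation; % control = 100(A−B)/A. Randomized complete block design, three replicates, run in duplicate; Tukey HSD.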

[2] = tested on: Meloidogyne incognita; assay: Nematicidal activity against second juvenile stage (J2) of Meloidogyne incognita (root-knot nematode) assessed as mortality incubated in the dark at 28 degC after 2 days by light microscopy (benficial crop Tomato); format: functional; details: 48 h
How it was run: (§2)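 M. incognita eggs taken from infected tomato roots with hypochlorite and J2s hatched in Baermann funnels at 28 °C. J2s from the first 3 days kept in 0.01% Tween 20 water and used within 24 h. About 100 J2s per well; stock added 1:100 in DMSO or MeOH (≤1%). Plates kept shaking in the dark at 28 °C, scored by microscope at 1, 2 and 3 days. Mortality Abbott-corrected. Two runs, three replicates each.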

[3] = tested on: Puccinia recondita; assay: In vivo antifungal activity against Puccinia recondita infected wheat seedlings assessed as reduction in wheat leaf rust disease symptoms development at 125 ug/ml treated 1 day before spore inoculation measured 7 days after inoculation; format: functional; design: scale not given: the % may be the effect or the level left; how it was run: as §1
[4] = tested on: Meloidogyne incognita; assay: Nematicidal activity against second juvenile stage (J2) of Meloidogyne incognita (root-knot nematode) assessed as mortality incubated in the dark at 28 degC after 3 days by light microscopy (benficial crop Tomato); format: functional; details: 72 h; how it was run: as §2
[5] = tested on: Bursaphelenchus xylophilus; assay: Nematicidal activity against second juvenile stage (J2) of Bursaphelenchus xylophilus assessed as mortality at >0.33 ug/ml after 2 days by microtiter plate assay method (Beneficial crop Pine); format: functional
How it was run: (§3)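 Pine wood nematodes reared on B. cinerea mycelia on PDA for 7 days at 28 °C. J2s collected in 0.01% Triton X-100 water and tested in microtiter plates. Compounds in DMSO or MeOH, solvent ≤1%; solvent-only controls. Concentrations 0.004–1 μg/mL. Mortality Abbott-corrected; LC50 by probit. Two runs, three replicates each.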

[6] = tested on: Puccinia recondita; assay: In vivo antifungal activity against Puccinia recondita infected wheat seedlings assessed as reduction in wheat leaf rust disease symptoms development at 500 ug/ml treated 1 day before spore inoculation measured 7 days after inoculation; format: functional; design: scale not given: the % may be the effect or the level left; how it was run: as §1
[7] = tested on: Blumeria hordei; assay: In vivo antifungal activity against Blumeria graminis f. sp. hordei infected barley seedlings assessed as control of barley powdery mildew disease development at 250 ug/ml treated 1 day before spore inoculation measured 3-7 days after inoculation; format: functional; how it was run: as §1
[8] = tested on: Rhizoctonia solani; assay: In vivo antifungal activity against Rhizoctonia solani infected rice seedlings assessed as control of rice sheath blight disease development at 125 ug/ml treated 1 day before spore inoculation measured 3-7 days after inoculation; format: functional; how it was run: as §1
[9] = tested on: Pyricularia oryzae; assay: In vivo antifungal activity against Magnaporthe oryzae infected rice seedlings assessed as control of rice blast disease development at 500 ug/ml treated 1 day before spore inoculation measured 3-7 days after inoculation; format: functional; how it was run: as §1
[10] = tested on: Pyricularia oryzae; assay: In vivo antifungal activity against Magnaporthe oryzae infected rice seedlings assessed as control of rice blast disease development at 125 ug/ml treated 1 day before spore inoculation measured 3-7 days after inoculation; format: functional; how it was run: as §1
[11] = tested on: Rhizoctonia solani; assay: In vivo antifungal activity against Rhizoctonia solani infected rice seedlings assessed as control of rice sheath blight disease development at 500 ug/ml treated 1 day before spore inoculation measured 3-7 days after inoculation; format: functional; how it was run: as §1
[12] = tested on: Blumeria hordei; assay: In vivo antifungal activity against Blumeria graminis f. sp. hordei infected barley seedlings assessed as control of barley powdery mildew disease development at 125 ug/ml treated 1 day before spore inoculation measured 3-7 days after inoculation; format: functional; how it was run: as §1
[13] = tested on: Puccinia recondita; assay: In vivo antifungal activity against Puccinia recondita infected wheat seedlings assessed as reduction in wheat leaf rust disease symptoms development at 250 ug/ml treated 1 day before spore inoculation measured 7 days after inoculation; format: functional; design: scale not given: the % may be the effect or the level left; how it was run: as §1
[14] = tested on: Phytophthora infestans; assay: In vivo antifungal activity against Phytophthora infestans zoospores infected tomato seedlings assessed as control of tomato late blight disease development treated 1 day before spore inoculation measured 3 days after inoculation; format: functional, organism-based; how it was run: as §1
[15] = tested on: Blumeria hordei; assay: In vivo antifungal activity against Blumeria graminis f. sp. hordei infected barley seedlings assessed as control of barley powdery mildew disease development at 500 ug/ml treated 1 day before spore inoculation measured 3-7 days after inoculation; format: functional; how it was run: as §1
[16] = tested on: Phytophthora infestans; assay: Antifungal activity against Phytophthora infestans assessed as inhibition of radial mycelial growth at 11.11 to 900 ug/ml incubated at 20 degC for 5 to 7 days by poison plate assay; format: functional
How it was run: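 Poison-plate assay: material in MeOH added 1:100 to V8-agar at 50 °C, 2 mL per well of six-well plates, centre-inoculated with a 5 mm plug from the colony margin. Incubated at 20 °C until control growth reached the edge. Controls were 1% MeOH. Read as % inhibition of radial growth. Two runs, four replicates each. IC50 by probit.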

[17] = tested on: Phytophthora infestans; assay: Antifungal activity against Phytophthora infestans assessed as inhibition of zoospore germination incubated in the dark at 20 degC for 24 hr by light microscopy; format: functional, organism-based
How it was run: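 Zoospores released by chilling sporangia 1 h at 4 °C, then filtered to remove sporangia. Test solution in MeOH mixed 1:100 with the suspension (1% MeOH control), loaded onto hole-slide glasses and kept humid at 20 °C for 24 h in the dark. Germinated cells counted per hole by light microscope. Experiment repeated, mean ± SD.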

[18] = tested on: Colletotrichum coccodes; assay: In vivo antifungal activity against Colletotrichum coccodes infected red pepper seedlings assessed as control of red pepper anthracnose development at 250 ug/ml treated 1 day before spore inoculation measured 3-7 days after inoculation; format: functional; how it was run: as §1
[19] = tested on: Rhizoctonia solani; assay: In vivo antifungal activity against Rhizoctonia solani infected rice seedlings assessed as control of rice sheath blight disease development at 250 ug/ml treated 1 day before spore inoculation measured 3-7 days after inoculation; format: functional; how it was run: as §1
[20] = tested on: Bursaphelenchus xylophilus; assay: Nematicidal activity against second juvenile stage (J2) of Bursaphelenchus xylophilus assessed as mortality after 2 days by microtiter plate assay method (Beneficial crop Pine); format: functional; details: 48 h; how it was run: as §3
[21] = tested on: Phytophthora infestans; assay: Antifungal activity against Phytophthora infestans assessed as inhibition of sporangium germination incubated at 20 degC for 24 hr by light microscopy; format: functional, organism-based
How it was run: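 Sporangium germination: compounds serially diluted in MeOH (12500 to 391 μg/mL as stock series), sporangia incubated 24 h at 20 °C. About 100 sporangia per replicate scored for germination by light microscope. Experiment repeated, mean ± SD. IC50 by probit.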

[22] = tested on: Botrytis cinerea; assay: In vivo antifungal activity against Botryotinia fuckeliana infected in tomato seedlings assessed as control of tomato gray mold disease development at 250 ug/ml treated 1 day before spore inoculation measured 3-7 days after inoculation; format: functional; how it was run: as §1
[23] = tested on: Botrytis cinerea; assay: In vivo antifungal activity against Botryotinia fuckeliana infected in tomato seedlings assessed as control of tomato gray mold disease development at 125 ug/ml treated 1 day before spore inoculation measured 3-7 days after inoculation; format: functional; how it was run: as §1
[24] = tested on: Colletotrichum coccodes; assay: In vivo antifungal activity against Colletotrichum coccodes infected red pepper seedlings assessed as control of red pepper anthracnose development at 500 ug/ml treated 1 day before spore inoculation measured 3-7 days after inoculation; format: functional; how it was run: as §1
[25] = tested on: Pyricularia oryzae; assay: In vivo antifungal activity against Magnaporthe oryzae infected rice seedlings assessed as control of rice blast disease development at 250 ug/ml treated 1 day before spore inoculation measured 3-7 days after inoculation; format: functional; how it was run: as §1
[26] = tested on: Meloidogyne incognita; assay: Nematicidal activity against second juvenile stage (J2) of Meloidogyne incognita (root-knot nematode) assessed as mortality incubated in the dark at 28 degC after 1 day by light microscopy (benficial crop Tomato); format: functional; details: 24 h; how it was run: as §2
[27] = tested on: Meloidogyne incognita; assay: Nematicidal activity against second juvenile stage (J2) of Meloidogyne incognita (root-knot nematode) assessed as mortality at 11 ug/ml incubated in the dark at 28 degC within 2 hr by light microscopy (benficial crop Tomato); format: functional
[28] = tested on: Phytophthora infestans; assay: In vivo antifungal activity against Phytophthora infestans zoospores infected tomato seedlings assessed as control of tomato late blight disease development at 3.9 ug/ml treated 1 day before spore inoculation measured 3 days after inoculation; format: functional; how it was run: as §1
[29] = tested on: Puccinia recondita; assay: In vivo antifungal activity against Puccinia recondita infected wheat seedlings assessed as reduction in wheat leaf rust disease symptoms development at 50 to 300 ug/ml treated 1 day before spore inoculation measured 7 days after inoculation; format: functional, organism-based; how it was run: as §1
[30] = tested on: Colletotrichum coccodes; assay: In vivo antifungal activity against Colletotrichum coccodes infected red pepper seedlings assessed as control of red pepper anthracnose development at 125 ug/ml treated 1 day before spore inoculation measured 3-7 days after inoculation; format: functional; how it was run: as §1
[31] = tested on: Caenorhabditis elegans; assay: Nematicidal activity against Caenorhabditis elegans assessed as mortality; format: functional

SMILES | Activity [1] [%] | LC50 [2] [µg/mL] | LC50 [4] [µg/mL] | mortality [5] [%] | Activity [7] [%] | Activity [8] [%] | Activity [9] [%] | Activity [10] [%] | Activity [11] [%] | Activity [12] [%] | Activity [14] | Activity [15] [%] | growth inhibition (GI) [16] [%] | IC50 [17] [µg/mL] | inhibition [17] | Activity [18] [%] | Activity [19] [%] | LC50 [20] [µg/mL] | IC50 [21] [µg/mL] | inhibition [21] | further results
CCCCCCCCCC[C@H](O)[C@H]1CC[C@H]([C@H]2CC[C@H]([C@H](O)CCCCCCCCCC[C@@H](O)CC3=C[C@H](C)OC3=O)O2)O1 (relative stereo) [REL-SQUAMOCIN-G] | 0 | 0.339 (≈ 0.544 µM) | 0.287 (≈ 0.461 µM) | 100 | 25 | 11.8 | 18.8 | 12.5 | 0 | 0 | Dose-dependent effect | 0 | 31 | 1.92 (≈ 3.08 µM) | Dose-dependent effect | 0 | 0 | 0.008 | 1.43 (≈ 2.3 µM) | Dose-dependent effect | Activity [3]: 0%; Activity [6]: 0%; Activity [13]: 0%; Activity [22]: 20%; Activity [23]: 20%; Activity [24]: 0%; Activity [25]: 18.8%; LC50 [26]: 0.864 µg/mL (≈ 1.39 µM); mortality at 11 µg/mL [27]: 100%
CCCCCC[C@H](O)CCC[C@H](O)[C@H]1CC[C@H]([C@H](O)CC[C@H](O)[C@@H]2CC[C@@H](CCCCCCCCCC3=C[C@H](C)OC3=O)O2)O1 (relative stereo) [SQUAMOSTATIN A] | 10 | – | – | 100 | 0 | 0 | 37.5 | 50 | 11.8 | 0 | Dose-dependent effect | 0 | 31 | 1.89 (≈ 2.96 µM) | Dose-dependent effect | 40 | 11.8 | 0.048 | 2.09 (≈ 3.27 µM) | Dose-dependent effect | Activity [28]: >70%; Activity [29]: Active; Activity [22]: 10%; Activity [23]: 10%; Activity [24]: 0%; Activity [25]: 31.3%; Activity [30]: 20%
CCCCCCCCCC[C@@H](O)[C@H]1CC[C@H]([C@H]2CC[C@H]([C@H](O)CCCCCCCCCC[C@@H](O)CC3=C[C@H](C)OC3=O)O2)O1 [REL-SQUAMOCIN-H] | – | 71.2 (≈ 114 µM) | 24.3 (≈ 39 µM) | 100 | – | – | – | – | – | – | – | – | – | – | – | – | – | 0.012 | – | – | LD100 [31]: 0.1 ppm; LC50 [26]: > 100 µg/mL
